Results published in ChEMBL document CHEMBL3763019, “Discovery of benzenesulfonamide derivatives as potent PI3K/mTOR dual inhibitors with in vivo efficacies against hepatocellular carcinoma” (Bioorg Med Chem, 2016).

Columns and labels:
[1] = Antiproliferative activity against human HOP62 cells incubated for 48 hrs by sulforhodamine B assay; format: functional; settings: HOP-62, 48 h
Procedure, shortened: (§1)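 Run externally by the US National Cancer Institute as part of its 60 human cancer cell line cytotoxicity screen (NCI-60).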

MDA-MB-231 = assay: Antiproliferative activity against human MDA-MB-231 cells incubated for 48 hrs by sulforhodamine B assay; format: functional; settings: MDA-MB-231, 48 h; procedure, shortened: as §1
SN12C = assay: Antiproliferative activity against human SN12C cells incubated for 48 hrs by sulforhodamine B assay; format: functional; procedure, shortened: as §1
[2] = target: T1, Phosphatidylinositol 4,5-bisphosphate 3-kinase catalytic subunit delta isoform (Homo sapiens) (UniProt O00329); assay: Inhibition of PI3K-delta (unknown origin) using PIP2 as substrate at 10 nM incubated for 1 hr by Kinase-Glo luminescent kinase assay
T1 sequence (whole entry): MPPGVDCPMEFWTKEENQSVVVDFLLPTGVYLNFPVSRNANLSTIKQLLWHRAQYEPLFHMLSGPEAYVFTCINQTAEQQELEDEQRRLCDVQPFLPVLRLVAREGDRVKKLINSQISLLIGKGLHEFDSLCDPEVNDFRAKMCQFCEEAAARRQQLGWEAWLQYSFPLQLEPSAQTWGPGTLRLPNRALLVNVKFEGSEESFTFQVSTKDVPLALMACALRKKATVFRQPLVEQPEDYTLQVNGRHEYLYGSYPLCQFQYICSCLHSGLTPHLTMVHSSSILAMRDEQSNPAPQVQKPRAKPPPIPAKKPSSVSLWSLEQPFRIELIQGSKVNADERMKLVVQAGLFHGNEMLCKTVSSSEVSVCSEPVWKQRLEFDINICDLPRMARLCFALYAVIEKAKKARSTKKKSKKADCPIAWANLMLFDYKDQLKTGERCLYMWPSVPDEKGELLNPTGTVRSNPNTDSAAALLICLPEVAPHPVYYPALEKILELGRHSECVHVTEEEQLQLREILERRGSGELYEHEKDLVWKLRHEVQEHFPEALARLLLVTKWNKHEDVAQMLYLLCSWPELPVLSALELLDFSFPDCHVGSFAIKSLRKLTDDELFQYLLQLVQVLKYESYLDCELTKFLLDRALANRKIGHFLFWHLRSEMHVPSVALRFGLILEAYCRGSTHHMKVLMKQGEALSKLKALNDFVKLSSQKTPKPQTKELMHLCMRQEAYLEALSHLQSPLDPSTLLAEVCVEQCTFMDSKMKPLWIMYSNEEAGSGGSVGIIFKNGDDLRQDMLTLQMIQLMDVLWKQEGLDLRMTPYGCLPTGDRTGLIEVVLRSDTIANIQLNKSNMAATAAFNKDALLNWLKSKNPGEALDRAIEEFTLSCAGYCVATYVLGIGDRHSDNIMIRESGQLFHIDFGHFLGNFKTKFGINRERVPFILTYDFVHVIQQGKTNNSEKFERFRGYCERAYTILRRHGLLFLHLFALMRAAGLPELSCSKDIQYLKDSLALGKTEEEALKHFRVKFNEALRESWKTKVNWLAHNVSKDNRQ
Procedure, shortened: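 Final PIP2 was 50 µM and ATP 25 µM; PI3Kδ was 1.65 nM. Reactions ran 1 h at room temperature, then Kinase-Glo was added for 15 min before reading luminescence. Percent inhibition was derived from RLU. Dose-response used ten 3-fold dilutions (top 100 or 500 nM) in duplicate.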

MDA-MB-435 = assay: Antiproliferative activity against human MDA-MB-435 cells incubated for 48 hrs by sulforhodamine B assay; format: functional; settings: MDA-MB-435, 48 h; procedure, shortened: as §1
NCI-H322M = assay: Antiproliferative activity against human NCI-H322M cells incubated for 48 hrs by sulforhodamine B assay; format: functional; procedure, shortened: as §1
[3] = Antiproliferative activity against human SF268 cells incubated for 48 hrs by sulforhodamine B assay; format: functional; settings: SF-268, 48 h; procedure, shortened: as §1
[4] = Antiproliferative activity against human NCI-ADR-RES cells incubated for 48 hrs by sulforhodamine B assay; format: functional; procedure, shortened: as §1
[5] = Antiproliferative activity against human OVCAR4 cells incubated for 48 hrs by sulforhodamine B assay; format: functional; settings: OVCAR-4, 48 h; procedure, shortened: as §1
KM12 = assay: Antiproliferative activity against human KM12 cells incubated for 48 hrs by sulforhodamine B assay; format: functional; settings: KM12, 48 h; procedure, shortened: as §1
[6] = Antiproliferative activity against human BT549 cells incubated for 48 hrs by sulforhodamine B assay; format: functional; settings: BT-549, 48 h; procedure, shortened: as §1
NCI-H226 = assay: Antiproliferative activity against human NCI-H226 cells incubated for 48 hrs by sulforhodamine B assay; format: functional; settings: NCI-H226, 48 h; procedure, shortened: as §1
[7] = target: Serine/threonine-protein kinase mTOR (Homo sapiens, UniProt P42345); assay: Inhibition of mTOR kinase (unknown origin) assessed as suppression of ULight-4E-BP1 substrate phosphorylation incubated for 1 hr by lance ultra assay
[8] = Antiproliferative activity against human HCC2998 cells incubated for 48 hrs by sulforhodamine B assay; format: functional; settings: HCC 2998, 48 h; procedure, shortened: as §1
[9] = Antiproliferative activity against human IGROV1 cells incubated for 48 hrs by sulforhodamine B assay; format: functional; settings: IGROV-1, 48 h
A498 = assay: Antiproliferative activity against human A498 cells incubated for 48 hrs by sulforhodamine B assay; format: functional; settings: A498, 48 h; procedure, shortened: as §1
CCRF-CEM = assay: Antiproliferative activity against human CCRF-CEM cells incubated for 48 hrs by sulforhodamine B assay; format: functional; procedure, shortened: as §1
[10] = Antiproliferative activity against human UACC257 cells incubated for 48 hrs by sulforhodamine B assay; format: functional; settings: UACC-257, 48 h
A549 = assay: Inhibition of insulin-stimulated PI3K in human A549 cells assessed as suppression of AKT phosphorylation at Ser473 after 30 mins by Western blot analysis; format: cell-based
Procedure, shortened: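 A549 cells were insulin-stimulated for 2 h, then exposed to four compound concentrations for 30 min. Lysis was in ice-cold RIPA buffer, protein was quantified by BCA, and lysates were run on 10% SDS-PAGE and transferred to nitrocellulose. Detection was by infrared imaging, with β-actin as loading control.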

[11] = read-out: pLC50 (the source's name) (converted)

COc1ncc(-c2ccc3nccc(C#CCN4CCN(S(C)(=O)=O)CC4)c3c2)cc1NS(=O)(=O)c1ccc(F)cc1F
GI50 [1]: < 10 nM
CC50 [1, 11]: 63100 nM
TGI ([1]; read-out: pTGI (converted)): 2820 nM
GI50 (MDA-MB-231): 437 nM
CC50 (MDA-MB-231; [11]): 72400 nM
TGI (MDA-MB-231; read-out: pTGI (converted)): 19500 nM
GI50 (SN12C): 102 nM
CC50 (SN12C; [11]): > 100000 nM
TGI (SN12C; read-out: pTGI (converted)): 12300 nM
inhibition [2]: 25.8%
GI50 (MDA-MB-435): 75.9 nM
CC50 (MDA-MB-435; [11]): 6610 nM
TGI (MDA-MB-435; read-out: pTGI (converted)): 1070 nM
GI50 (NCI-H322M): 110 nM
CC50 (NCI-H322M; [11]): 36300 nM
TGI (NCI-H322M; read-out: pTGI (converted)): 6920 nM
GI50 [3]: 110 nM
CC50 [3, 11]: 25100 nM
TGI ([3]; read-out: pTGI (converted)): 2880 nM
GI50 [4]: 355 nM
CC50 [4, 11]: 79400 nM
TGI ([4]; read-out: pTGI (converted)): 12000 nM
GI50 [5]: 257 nM
CC50 [5, 11]: 46800 nM
TGI ([5]; read-out: pTGI (converted)): 11500 nM
GI50 (KM12): 275 nM
CC50 (KM12; [11]): 4790 nM
TGI (KM12; read-out: pTGI (converted)): 1480 nM
GI50 [6]: 41.7 nM
CC50 [6, 11]: 4570 nM
TGI ([6]; read-out: pTGI (converted)): 813 nM
GI50 (NCI-H226): 245 nM
CC50 (NCI-H226; [11]): 7240 nM
TGI (NCI-H226; read-out: pTGI (converted)): 1820 nM
IC50 [7]: 5.4 nM
GI50 [8]: 61.7 nM
CC50 [8, 11]: 3980 nM
TGI ([8]; read-out: pTGI (converted)): 1120 nM
GI50 [9]: < 10 nM
CC50 [9, 11]: > 100000 nM
GI50 (A498): 37.1 nM
CC50 (A498; [11]): 2190 nM
TGI (A498; read-out: pTGI (converted)): 245 nM
GI50 (CCRF-CEM): 148 nM
CC50 (CCRF-CEM; [11]): > 100000 nM
TGI (CCRF-CEM; read-out: pTGI (converted)): 2570 nM
GI50 [10]: 38.9 nM
CC50 [10, 11]: 15500 nM
TGI ([10]; read-out: pTGI (converted)): 603 nM
inhibition (A549): Dose-dependent effect
